From ChEMBL document CHEMBL4680153, “New Spisulosine Derivative promotes robust autophagic response to cancer cells” (Eur J Med Chem, 2020)
pIC50: −log10 of the molar value. Active and inactive are the calls of the source. No cut-off for these calls is given here.

Columns and labels:
[1] = system: DLD-1; assay: Induction of apoptosis in human DLD-1 cells assessed as viable cells at 7.5 uM incubated for 18 hrs by Annexin V-FITC and propidium iodide staining based flow cytometry analysis (reference value: 85.2 %); format: functional; conditions: read-out: Activity
[2] = system: DLD-1; assay: Induction of autophagy in human DLD-1 cells assessed as increase in Beclin expression at 10 uM measured upto 6 hrs by Western blot analysis; format: functional, cell-based; conditions: time hrs <=6
Outline: (§1)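 DLD-1 cells were treated with 10 μM compound or vehicle for the indicated times. Equal protein from NP-40 lysates was run on 15% SDS-PAGE and transferred to PVDF. Immunoblots for Beclin-1, Atg3, Atg5 and Atg7 were developed by chemiluminescence.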

[3] = system: DLD-1; assay: Induction of autophagy in human DLD-1 cells assessed as reduction in cell viability at 7.5 uM incubated for 24 hrs by crystal violet staining based phase contrast microscopic analysis; format: functional
[4] = system: DLD-1; assay: Induction of autophagy in human DLD-1 cells assessed as increase in Atg3 expression at 10 uM measured upto 6 hrs by Western blot analysis; format: functional, cell-based; conditions: time hrs <=6; outline: as §1
[5] = system: A549; assay: Antiproliferative activity against human A549 cells assessed as reduction in cell growth at 10 uM incubated for 48 hrs by SRB assay relative to control; format: functional
Outline: (§2)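 Early-passage cells plated at 40% confluency and left overnight, then exposed to 10 μM compound for 48 h. Growth was measured by sulforhodamine B staining, with absorbance at 510 nm. Percent growth inhibition was calculated against untreated cells.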

[6] = system: DLD-1; assay: Induction of vacuole formation in human DLD-1 cells assessed as increase in cellular granularity at 7.5 uM incubated for 18 hrs by FACS analysis; format: functional, cell-based
Outline: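 DLD-1 cells were given vehicle or 7.5 μM compound for 18 h. Cell size (forward scatter) and granularity (side scatter) were then read by flow cytometry.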

[7] = system: CCD-18Co; assay: Antiproliferative activity against human CCD-18Co cells assessed as reduction in cell growth incubated for 48 hrs by SRB assay; format: cell-based
Outline: (§3)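 Colon cancer lines and CCD-18Co normal colon fibroblasts, early passage, plated at 40% confluency and incubated overnight. They were then treated with varying concentrations for 48 h. The SRB read-out was absorbance at 510 nm, and IC50 was taken as the half-maximal proliferation-inhibitory concentration.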

[8] = system: DLD-1; assay: Induction of autophagy in human DLD-1 cells assessed as increase in LC-3 punta formation at 1 to 5 uM incubated for 6 hrs by based confocal microscopy; format: functional, cell-based; conditions: dose 1-5 µM
Outline: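 DLD-1 cells were grown overnight on coverslips and treated with vehicle or compound for 6 h. They were fixed in 4% paraformaldehyde, permeabilized with 0.1% Triton X-100 and blocked in 2% BSA. Primary antibody was applied overnight at 4°C, then fluorescent secondary for 2 h with a DAPI counterstain. LC3 puncta were imaged by confocal microscopy with a 63× oil objective.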

[9] = system: DLD-1; assay: Antiproliferative activity against human DLD-1 cells assessed as reduction in cell growth incubated for 48 hrs by SRB assay; format: functional, cell-based; conditions: DLD-1, 48 h; outline: as §3
[10] = system: SW48; assay: Antiproliferative activity against human SW48 cells assessed as reduction in cell growth incubated for 48 hrs by SRB assay; format: functional, cell-based; conditions: SW48, 48 h; outline: as §3
[11] = system: MCF7; assay: Antiproliferative activity against human MCF7 cells assessed as reduction in cell growth at 10 uM incubated for 48 hrs by SRB assay relative to control; format: functional; outline: as §2
[12] = system: HT-29; assay: Antiproliferative activity against human HT-29 cells assessed as reduction in cell growth at 10 uM incubated for 48 hrs by SRB assay relative to control; format: functional; outline: as §2
[13] = system: DLD-1; assay: Induction of autophagy in human DLD-1 cells assessed as nuclear damage at 5 uM measured upto 6 hrs by TEM analysis; format: functional, cell-based; conditions: time hrs <=6
Outline: (§4)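 DLD-1 cells were treated at 5 μM for 6 h, fixed in 2.5% glutaraldehyde in phosphate buffer (pH 7.4) and post-fixed in 1% OsO4. Samples were dehydrated through ethanol and embedded in Spurr resin, and ultrathin sections were stained with uranyl acetate and lead citrate. Sections were viewed by TEM at 80 kV, with at least 200 cells per set across 4 grids.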

[14] = system: DLD-1; assay: Induction of apoptosis in human DLD-1 cells assessed as increase in PARP cleavage at 5 to 7.5 uM by Western blot analysis; format: functional, cell-based; conditions: dose 5-7.5 µM
Outline: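 DLD-1 cells were treated at 7.5 μM for 18 h and lysed in NP-40 buffer containing protease and phosphatase inhibitors. Protein was quantified by BCA, and equal amounts were run on 15% SDS-PAGE and transferred to PVDF. Cleaved PARP was probed and detected by enhanced chemiluminescence.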

[15] = system: MDA-MB-231; assay: Antiproliferative activity against human MDA-MB-231 cells assessed as reduction in cell growth at 10 uM incubated for 48 hrs by SRB assay relative to control; format: functional; outline: as §2
[16] = system: DLD-1; assay: Induction of autophagy in human DLD-1 cells assessed as vacuole formation at 7.5 uM incubated for 24 hrs by phase contrast microscopic analysis; format: functional, cell-based
Outline: (§5)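 DLD-1 cells received vehicle, 7.5 μM compound alone, or compound plus 100 nM bafilomycin A1 pretreatment for 24 h. Cells were then examined by phase-contrast microscopy.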

[17] = system: DLD-1; assay: Induction of autophagy in human DLD-1 cells assessed as increase in Atg5 expression at 10 uM measured upto 6 hrs by Western blot analysis; format: functional, cell-based; conditions: time hrs <=6; outline: as §1
[18] = system: LoVo; assay: Antiproliferative activity against human LoVo cells assessed as reduction in cell growth incubated for 48 hrs by SRB assay; format: functional, cell-based; outline: as §3
[19] = system: DLD-1; assay: Induction of autophagy in human DLD-1 cells assessed as vacuole formation at 5 uM measured upto 6 hrs by TEM analysis; format: functional, cell-based; conditions: time hrs <=6; outline: as §4
[20] = system: COLO 205; assay: Antiproliferative activity against human COLO 205 cells assessed as reduction in cell growth incubated for 48 hrs by SRB assay; format: functional, cell-based; conditions: COLO 205, 48 h; outline: as §3
[21] = system: SW-620; assay: Antiproliferative activity against human SW-620 cells assessed as reduction in cell growth incubated for 48 hrs by SRB assay; format: functional, cell-based; conditions: SW-620, 48 h; outline: as §3
[22] = system: DLD-1; assay: Induction of autophagy in human DLD-1 cells assessed as vacuole formation at 7.5 uM incubated for 20 hrs by MDC staining based confocal microscopy; format: functional, cell-based
Outline: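 DLD-1 cells were incubated with drug for 20 h and then labeled with monodansylcadaverine in PBS for 20 min at 37°C in the dark. After washing, cells were imaged at once by confocal microscopy (excitation 390 nm, emission 460 nm).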

[23] = system: DLD-1; assay: Induction of autophagy in human DLD-1 cells assessed as vacuole formation at 7.5 uM incubated for 24 hrs in presence of Bafilomycin-A1 by phase contrast microscopic analysis; format: functional, cell-based; outline: as §5
[24] = system: DLD-1; assay: Induction of autophagy in human DLD-1 cells assessed as mitochondrial damage at 5 uM measured upto 6 hrs by TEM analysis; format: functional, cell-based; conditions: time hrs <=6; outline: as §4
[25] = system: DLD-1; assay: Induction of apoptosis in human DLD-1 cells assessed as late apoptotic cells at 7.5 uM incubated for 18 hrs by Annexin V-FITC and propidium iodide staining based flow cytometry analysis (reference value: 5.7 %); format: functional
[26] = system: DLD-1; assay: Antiproliferative activity against human DLD-1 cells assessed as reduction in cell growth at 10 uM incubated for 48 hrs by SRB assay relative to control; format: functional; outline: as §2
[27] = system: DLD-1; assay: Induction of apoptosis in human DLD-1 cells assessed as necrotic cells at 7.5 uM incubated for 18 hrs by Annexin V-FITC and propidium iodide staining based flow cytometry analysis (reference value: 4.1 %); format: functional
[28] = system: DLD-1; assay: Induction of autophagy in human DLD-1 cells assessed as increase in Atg7 expression at 10 uM measured upto 6 hrs by Western blot analysis; format: functional, cell-based; conditions: time hrs <=6; outline: as §1
[29] = system: DLD-1; assay: Induction of autophagy in human DLD-1 cells assessed as reduction in cell viability at 7.5 uM incubated for 24 hrs in presence of Bafilomycin-A1 by crystal violet staining based phase contrast microscopic analysis; format: functional
[30] = system: DLD-1; assay: Induction of autophagy in human DLD-1 cells assessed as increase in LC3B-I to LC3B-II conversion at 7.5 uM incubated for 18 hrs by Western blot analysis; format: functional, cell-based
Outline: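 Vehicle or 7.5 μM compound was applied to DLD-1 cells for 18 h. Cells were lysed in NP-40 with inhibitors and equal protein was resolved on 15% SDS-PAGE and blotted to PVDF. Blots were probed for LC3A/B, with GAPDH as reference, and detected by ECL.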

[31] = system: DLD-1; assay: Induction of apoptosis in human DLD-1 cells assessed as early apoptotic cells at 7.5 uM incubated for 18 hrs by Annexin V-FITC and propidium iodide staining based flow cytometry analysis (reference value: 4.95 %); format: functional
[32] = system: HT-29; assay: Antiproliferative activity against human HT-29 cells assessed as reduction in cell growth incubated for 48 hrs by SRB assay; format: functional, cell-based; conditions: HT-29, 48 h; outline: as §3
[33] = system: NCI-H358; assay: Antiproliferative activity against human NCI-H358 cells assessed as reduction in cell growth at 10 uM incubated for 48 hrs by SRB assay relative to control; format: functional; outline: as §2

How did the viability at 7.5 µM [1] turn out when `CCCCCCCCCCCCCC[C@H](O)[C@@H](N)Cc1ccc(OC)cc1` was run?
Its viability at 7.5 µM is 93.6%.

And the Activity [2]?
The Activity was “Active”.

And the Activity [3]?
Its Activity is “Active”.

What about the Activity [4] of the same compound?
The Activity was “Active”.

What about the inhibition at 10 µM [5] of the same compound?
The inhibition at 10 µM was 94.8%.

And the Activity [6]?
Its Activity is “Active”.

And the pIC50 [7]?
The pIC50 was less than 5.00.

What about the Activity [8] of the same compound?
Its Activity is “Active”.

What about the pIC50 [9] of the same compound?
Its pIC50 is 5.35.

And the pIC50 [10]?
Its pIC50 is 5.50.

What about the inhibition at 10 µM [11] of the same compound?
The inhibition at 10 µM was 89.3%.

And the inhibition at 10 µM [12]?
Its inhibition at 10 µM is 97.7%.

What about the Activity [13] of the same compound?
Its Activity is “inactive”.

What about the Activity [14] of the same compound?
Its Activity is “inactive”.

And the inhibition at 10 µM [15]?
The inhibition at 10 µM was 96.8%.

What about the Activity [16] of the same compound?
The Activity was “Active”.

And the Activity [17]?
The Activity was “Active”.

What about the pIC50 [18] of the same compound?
Its pIC50 is 5.48.

What about the Activity [19] of the same compound?
The Activity was “Active”.

And the pIC50 [20]?
Its pIC50 is 5.69.

And the pIC50 [21]?
The pIC50 was 5.73.

What about the Activity [22] of the same compound?
The Activity was “Active”.

What about the Activity [23] of the same compound?
The Activity was “inactive”.

What about the Activity [24] of the same compound?
The Activity was “inactive”.

What about the Activity [25] of the same compound?
The Activity was 0.8%.

And the inhibition at 10 µM [26]?
Its inhibition at 10 µM is 97.3%.

What about the Activity [27] of the same compound?
The Activity was 5%.

What about the Activity [28] of the same compound?
The Activity was “Active”.

What about the Activity [29] of the same compound?
The Activity was “inactive”.

What about the Activity [30] of the same compound?
The Activity was “Active”.

What about the Activity [31] of the same compound?
Its Activity is 0.46%.

What about the pIC50 [32] of the same compound?
Its pIC50 is 5.38.

And the inhibition at 10 µM [33]?
Its inhibition at 10 µM is 90.4%.
